Experimental data reported in ChEMBL document CHEMBL2375313, “Synthesis, in vitro antitumor evaluation and DNA-binding study of novel tetrahydroquinolines and some derived tricyclic and tetracyclic ring systems” (Eur J Med Chem, 2013).
≈ marks a conversion by molar mass, not a printed value. Calls of active or inactive are those of the source. The calls are words filed in the database; no cut-off is given here.

Legend:
[1] = Cytotoxicity against human EKVX cells assessed as growth inhibition at 10 uM after 48 hrs by sulphorhodamine B assay; format: functional; details: read-out: GI
Outline: (§1)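 NCI-60 one-dose screen per the NCI Drug Evaluation Branch protocol. Cells given a single 10 µM concentration with 48 h continuous exposure. Growth estimated by sulphorhodamine B protein assay. Result expressed as percentage growth inhibition relative to untreated growth.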

SK-MEL-2 = experiment: Cytotoxicity against human SK-MEL-2 cells assessed as growth inhibition at 10 uM after 48 hrs by sulphorhodamine B assay; format: functional; details: SK-MEL-2, 48 h, read-out: GI; outline: as §1
SK-MEL-5 = experiment: Cytotoxicity against human SK-MEL-5 cells assessed as growth inhibition at 10 uM after 48 hrs by sulphorhodamine B assay; format: functional; details: SK-MEL-5, 48 h, read-out: GI; outline: as §1
SK-OV-3 = experiment: Cytotoxicity against human SKOV3 cells assessed as growth inhibition at 10 uM after 48 hrs by sulphorhodamine B assay; format: functional; details: SK-OV-3, 48 h, read-out: GI; outline: as §1
OVCAR-4 = experiment: Cytotoxicity against human OVCAR4 cells assessed as growth inhibition at 10 uM after 48 hrs by sulphorhodamine B assay; format: functional; details: OVCAR-4, 48 h, read-out: GI; outline: as §1
SNB-75 = experiment: Cytotoxicity against human SNB75 cells assessed as growth inhibition at 10 uM after 48 hrs by sulphorhodamine B assay; format: functional; details: SNB-75, 48 h, read-out: GI; outline: as §1
UO-31 = experiment: Cytotoxicity against human UO31 cells assessed as growth inhibition at 10 uM after 48 hrs by sulphorhodamine B assay; format: functional; details: UO-31, 48 h, read-out: GI; outline: as §1
HCT-15 = experiment: Cytotoxicity against human HCT15 cells assessed as growth inhibition at 10 uM after 48 hrs by sulphorhodamine B assay; format: functional; details: HCT-15, 48 h, read-out: GI; outline: as §1
CCRF-CEM = experiment: Cytotoxicity against human CCRF-CEM cells assessed as growth inhibition at 10 uM after 48 hrs by sulphorhodamine B assay; format: functional; details: read-out: GI; outline: as §1
NCI/ADR-RES = experiment: Cytotoxicity against human NCI/ADR-RES cells assessed as growth inhibition at 10 uM after 48 hrs by sulphorhodamine B assay; format: functional; details: read-out: GI; outline: as §1
SNB-19 = experiment: Cytotoxicity against human SNB19 cells assessed as growth inhibition at 10 uM after 48 hrs by sulphorhodamine B assay; format: functional; details: SNB-19, 48 h, read-out: GI; outline: as §1
Hs-578T = experiment: Cytotoxicity against human Hs578T cells assessed as growth inhibition at 10 uM after 48 hrs by sulphorhodamine B assay; format: functional; details: read-out: GI; outline: as §1
ACHN = experiment: Cytotoxicity against human ACHN cells assessed as growth inhibition at 10 uM after 48 hrs by sulphorhodamine B assay; format: functional; details: read-out: GI; outline: as §1
RXF 393 = experiment: Cytotoxicity against human RXF393 cells assessed as growth inhibition at 10 uM after 48 hrs by sulphorhodamine B assay; format: functional; details: RXF 393, 48 h, read-out: GI; outline: as §1
K562 = experiment: Cytotoxicity against human K562 cells assessed as growth inhibition at 10 uM after 48 hrs by sulphorhodamine B assay; format: functional; details: K562, 48 h, read-out: GI; outline: as §1
NCI-H522 = experiment: Cytotoxicity against human NCI-H522 cells assessed as growth inhibition at 10 uM after 48 hrs by sulphorhodamine B assay; format: functional; details: NCI-H522, 48 h, read-out: GI; outline: as §1
[2] = Displacement of methyl green from DNA (unknown origin) after 24 hrs
Outline: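 DNA-methyl green complex was stirred in 0.05 M Tris-HCl pH 7.5 with 7.5 mmol MgSO4 at 37 °C for 24 h. Compound was dried down from EtOH in tubes and the DNA-methyl green solution added. A630 was read initially and after 24 h dark incubation at room temperature, corrected and normalized to untreated complex. IC50 is the concentration giving a 50% absorbance decrease; mean ± SD, n = 6.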

SR = experiment: Cytotoxicity against human SR cells assessed as growth inhibition at 10 uM after 48 hrs by sulphorhodamine B assay; format: functional; details: read-out: GI; outline: as §1
MDA-MB-435 = experiment: Cytotoxicity against human MDA-MB-435 cells assessed as growth inhibition at 10 uM after 48 hrs by sulphorhodamine B assay; format: functional; details: MDA-MB-435, 48 h, read-out: GI; outline: as §1
U-251 = experiment: Cytotoxicity against human U251 cells assessed as growth inhibition at 10 uM after 48 hrs by sulphorhodamine B assay; format: functional; details: U-251, 48 h, read-out: GI; outline: as §1
DU-145 = experiment: Cytotoxicity against human DU145 cells assessed as growth inhibition at 10 uM after 48 hrs by sulphorhodamine B assay; format: functional; details: DU-145, 48 h, read-out: GI; outline: as §1
SF-268 = experiment: Cytotoxicity against human SF268 cells assessed as growth inhibition at 10 uM after 48 hrs by sulphorhodamine B assay; format: functional; details: SF-268, 48 h, read-out: GI; outline: as §1
CAKI-1 = experiment: Cytotoxicity against human Caki1 cells assessed as growth inhibition at 10 uM after 48 hrs by sulphorhodamine B assay; format: functional; details: CAKI-1, 48 h, read-out: GI; outline: as §1
OVCAR-5 = experiment: Cytotoxicity against human OVCAR5 cells assessed as growth inhibition at 10 uM after 48 hrs by sulphorhodamine B assay; format: functional; details: OVCAR-5, 48 h, read-out: GI; outline: as §1
RPMI-8226 = experiment: Cytotoxicity against human RPMI8226 cells assessed as growth inhibition at 10 uM after 48 hrs by sulphorhodamine B assay; format: functional; details: RPMI-8226, 48 h, read-out: GI; outline: as §1
A498 = experiment: Cytotoxicity against human A498 cells assessed as growth inhibition at 10 uM after 48 hrs by sulphorhodamine B assay; format: functional; details: A498, 48 h, read-out: GI; outline: as §1
UACC-62 = experiment: Cytotoxicity against human UACC62 cells assessed as growth inhibition at 10 uM after 48 hrs by sulphorhodamine B assay; format: functional; details: UACC-62, 48 h, read-out: GI; outline: as §1
MOLT-4 = experiment: Cytotoxicity against human MOLT4 cells assessed as growth inhibition at 10 uM after 48 hrs by sulphorhodamine B assay; format: functional; details: MOLT-4, 48 h, read-out: GI; outline: as §1
NCI-H23 = experiment: Cytotoxicity against human NCI-H23 cells assessed as growth inhibition at 10 uM after 48 hrs by sulphorhodamine B assay; format: functional; details: NCI-H23, 48 h, read-out: GI; outline: as §1
IGROV-1 = experiment: Cytotoxicity against human IGROV1 cells assessed as growth inhibition at 10 uM after 48 hrs by sulphorhodamine B assay; format: functional; details: IGROV-1, 48 h, read-out: GI; outline: as §1
A549 = experiment: Cytotoxicity against human A549 cells assessed as growth inhibition at 10 uM after 48 hrs by sulphorhodamine B assay; format: functional; details: A549, 48 h, read-out: GI; outline: as §1
SF-295 = experiment: Cytotoxicity against human SF295 cells assessed as growth inhibition at 10 uM after 48 hrs by sulphorhodamine B assay; format: functional; details: SF-295, 48 h, read-out: GI; outline: as §1
T47D = experiment: Cytotoxicity against human T47D cells assessed as growth inhibition at 10 uM after 48 hrs by sulphorhodamine B assay; format: functional; details: read-out: GI; outline: as §1
PC-3 = experiment: Cytotoxicity against human PC3 cells assessed as growth inhibition at 10 uM after 48 hrs by sulphorhodamine B assay; format: functional; details: PC-3, 48 h, read-out: GI; outline: as §1
HCT-116 = experiment: Cytotoxicity against human HCT116 cells assessed as growth inhibition at 10 uM after 48 hrs by sulphorhodamine B assay; format: functional; details: HCT-116, 48 h, read-out: GI; outline: as §1
[3] = Binding affinity to DNA (unknown origin) at 5 mg/mL by RP-TLC plate analysis
Outline: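 Reversed-phase C18 TLC plates pre-developed in methanol/water 8:2. Compound spotted at origin (5 mg/mL in methanol), then DNA (1 mg/mL in water/methanol 8:2) applied at the same spot. Plates developed in the same eluent; DNA located by anisaldehyde spray (blue). Ethidium bromide as positive control.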

HL-60(TB) = experiment: Cytotoxicity against human HL-60(TB) cells assessed as growth inhibition at 10 uM after 48 hrs by sulphorhodamine B assay; format: functional; details: HL-60, 48 h, read-out: GI
Outline: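 NCI-60 one-dose primary screen run to the Drug Evaluation Branch protocol. Cells are exposed to a single 10 µM concentration for 48 h continuously, and growth is read by SRB protein assay. Data are reported as percent growth of treated cells, expressed as % growth inhibition.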

HT-29 = experiment: Cytotoxicity against human HT-29 cells assessed as growth inhibition at 10 uM after 48 hrs by sulphorhodamine B assay; format: functional; details: HT-29, 48 h, read-out: GI; outline: as §1
MCF7 = experiment: Cytotoxicity against human MCF7 cells assessed as growth inhibition at 10 uM after 48 hrs by sulphorhodamine B assay; format: functional; details: MCF7, 48 h, read-out: GI; outline: as §1
HOP-92 = experiment: Cytotoxicity against human HOP92 cells assessed as growth inhibition at 10 uM after 48 hrs by sulphorhodamine B assay; format: functional; details: HOP-92, 48 h, read-out: GI; outline: as §1
LOX IMVI = experiment: Cytotoxicity against human LOXIMVI cells assessed as growth inhibition at 10 uM after 48 hrs by sulphorhodamine B assay; format: functional; details: read-out: GI; outline: as §1
M14 = experiment: Cytotoxicity against human M14 cells assessed as growth inhibition at 10 uM after 48 hrs by sulphorhodamine B assay; format: functional; details: M14, 48 h, read-out: GI; outline: as §1

Structure (SMILES): CC1CCCc2c1nc1[nH]c(=S)n(-c3ccccc3)c(=N)c1c2-c1ccc(Cl)cc1 (configuration not stated)
- inhibition of growth at 10 µM [1]: 31%
- inhibition of growth at 10 µM (SK-MEL-2): 11.3%
- inhibition of growth at 10 µM (SK-MEL-5): 12%
- inhibition of growth at 10 µM (SK-OV-3): 10.4%
- inhibition of growth at 10 µM (OVCAR-4): 14.5%
- inhibition of growth at 10 µM (SNB-75): 13.9%
- inhibition of growth at 10 µM (UO-31): 44.4%
- inhibition of growth at 10 µM (HCT-15): 10%
- inhibition of growth at 10 µM (CCRF-CEM): 20.7%
- inhibition of growth at 10 µM (NCI/ADR-RES): 11.4%
- inhibition of growth at 10 µM (SNB-19): < 10%
- inhibition of growth at 10 µM (Hs-578T): < 10%
- inhibition of growth at 10 µM (ACHN): 11.3%
- inhibition of growth at 10 µM (RXF 393): 17.8%
- inhibition of growth at 10 µM (K562): 28.5%
- inhibition of growth at 10 µM (NCI-H522): 31%
- IC50 [2]: 0.097 µg/mL (≈ 0.224 µM)
- inhibition of growth at 10 µM (SR): < 10%
- inhibition of growth at 10 µM (MDA-MB-435): < 10%
- inhibition of growth at 10 µM (U-251): 15.2%
- inhibition of growth at 10 µM (DU-145): 13%
- inhibition of growth at 10 µM (SF-268): < 10%
- inhibition of growth at 10 µM (CAKI-1): < 10%
- inhibition of growth at 10 µM (OVCAR-5): 14.3%
- inhibition of growth at 10 µM (RPMI-8226): 66%
- inhibition of growth at 10 µM (A498): 25.2%
- inhibition of growth at 10 µM (UACC-62): 25.3%
- inhibition of growth at 10 µM (MOLT-4): 40%
- inhibition of growth at 10 µM (NCI-H23): 11.5%
- inhibition of growth at 10 µM (IGROV-1): 33.3%
- inhibition of growth at 10 µM (A549): 18.9%
- inhibition of growth at 10 µM (SF-295): 12.8%
- inhibition of growth at 10 µM (T47D): 50%
- inhibition of growth at 10 µM (PC-3): 21%
- inhibition of growth at 10 µM (HCT-116): 34%
- Activity [3]: Active
- inhibition of growth at 10 µM (HL-60(TB)): 24.2%
- inhibition of growth at 10 µM (HT-29): < 10%
- inhibition of growth at 10 µM (MCF7): < 10%
- inhibition of growth at 10 µM (HOP-92): 26.2%
- inhibition of growth at 10 µM (LOX IMVI): 13.1%
- inhibition of growth at 10 µM (M14): 17.3%
